Test results taken from ChEMBL document CHEMBL1155708, “Isoaurostatin, a novel topoisomerase inhibitor produced by Thermomonospora alba” (J Nat Prod, 2001).

Tests used:
[1] = molecular target: T1, Type II restriction enzyme ScaI (Streptomyces caespitosus, UniProt O52691); assay: Inhibition of Streptomyces caespitosus Sca 1 assessed as undigested supercoiled pBR322 DNA concentration
T1 sequence (O52691 whole entry): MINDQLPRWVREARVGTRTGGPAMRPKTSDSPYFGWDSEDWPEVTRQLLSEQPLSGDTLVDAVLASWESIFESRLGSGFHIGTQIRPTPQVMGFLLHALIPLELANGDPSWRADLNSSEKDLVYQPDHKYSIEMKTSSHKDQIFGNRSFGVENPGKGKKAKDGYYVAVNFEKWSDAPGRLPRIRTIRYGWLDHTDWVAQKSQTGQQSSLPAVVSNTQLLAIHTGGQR
How it was run: (§1)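 Restriction enzyme or nuclease activity followed as the remaining undigested supercoiled pBR322 DNA (or RNA) after reaction.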

[2] = molecular target: Telomerase reverse transcriptase (Homo sapiens, UniProt O14746); assay: Inhibition of telomerase from human COLO201 cell
Chain of Telomerase reverse transcriptase (O14746 whole entry): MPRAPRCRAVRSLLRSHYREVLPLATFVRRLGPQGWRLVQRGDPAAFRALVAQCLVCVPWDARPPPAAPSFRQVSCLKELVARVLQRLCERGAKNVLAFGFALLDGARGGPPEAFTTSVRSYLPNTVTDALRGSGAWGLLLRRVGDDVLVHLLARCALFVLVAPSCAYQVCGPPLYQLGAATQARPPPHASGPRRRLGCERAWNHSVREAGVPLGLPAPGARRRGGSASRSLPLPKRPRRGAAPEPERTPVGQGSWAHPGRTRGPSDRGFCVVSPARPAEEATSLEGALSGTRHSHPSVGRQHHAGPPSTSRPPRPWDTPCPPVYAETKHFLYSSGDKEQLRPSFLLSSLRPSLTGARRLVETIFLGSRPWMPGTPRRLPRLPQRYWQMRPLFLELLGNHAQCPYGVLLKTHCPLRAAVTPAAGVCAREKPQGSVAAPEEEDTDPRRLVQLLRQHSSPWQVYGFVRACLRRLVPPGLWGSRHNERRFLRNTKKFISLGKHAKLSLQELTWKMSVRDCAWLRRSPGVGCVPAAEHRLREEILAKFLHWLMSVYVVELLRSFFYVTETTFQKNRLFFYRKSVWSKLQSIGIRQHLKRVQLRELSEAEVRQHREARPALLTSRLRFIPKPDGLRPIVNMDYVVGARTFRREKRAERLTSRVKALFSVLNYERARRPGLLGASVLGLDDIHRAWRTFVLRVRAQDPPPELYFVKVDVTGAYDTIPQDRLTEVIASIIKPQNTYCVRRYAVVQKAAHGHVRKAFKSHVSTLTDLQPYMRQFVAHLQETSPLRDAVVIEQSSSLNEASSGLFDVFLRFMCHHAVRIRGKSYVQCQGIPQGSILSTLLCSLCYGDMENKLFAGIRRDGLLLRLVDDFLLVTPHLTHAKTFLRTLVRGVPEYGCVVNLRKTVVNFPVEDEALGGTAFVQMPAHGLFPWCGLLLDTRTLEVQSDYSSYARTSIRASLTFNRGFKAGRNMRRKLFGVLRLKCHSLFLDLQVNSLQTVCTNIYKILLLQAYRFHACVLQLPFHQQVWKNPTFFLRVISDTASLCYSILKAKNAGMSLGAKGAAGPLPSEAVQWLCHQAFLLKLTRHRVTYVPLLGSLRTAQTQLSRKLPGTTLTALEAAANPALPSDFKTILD

DNA topoisomerase 1 = molecular target: T2, DNA topoisomerase 1 (Chlorocebus aethiops, UniProt Q7YR26); assay: Inhibition topoisomerase 1 in african green monkey Vero cells assessed as conversion of supercoiled pBR322 DNA to relaxed form; format: cell-based, Chlorocebus sabaeus
T2 sequence (Q7YR26 whole entry): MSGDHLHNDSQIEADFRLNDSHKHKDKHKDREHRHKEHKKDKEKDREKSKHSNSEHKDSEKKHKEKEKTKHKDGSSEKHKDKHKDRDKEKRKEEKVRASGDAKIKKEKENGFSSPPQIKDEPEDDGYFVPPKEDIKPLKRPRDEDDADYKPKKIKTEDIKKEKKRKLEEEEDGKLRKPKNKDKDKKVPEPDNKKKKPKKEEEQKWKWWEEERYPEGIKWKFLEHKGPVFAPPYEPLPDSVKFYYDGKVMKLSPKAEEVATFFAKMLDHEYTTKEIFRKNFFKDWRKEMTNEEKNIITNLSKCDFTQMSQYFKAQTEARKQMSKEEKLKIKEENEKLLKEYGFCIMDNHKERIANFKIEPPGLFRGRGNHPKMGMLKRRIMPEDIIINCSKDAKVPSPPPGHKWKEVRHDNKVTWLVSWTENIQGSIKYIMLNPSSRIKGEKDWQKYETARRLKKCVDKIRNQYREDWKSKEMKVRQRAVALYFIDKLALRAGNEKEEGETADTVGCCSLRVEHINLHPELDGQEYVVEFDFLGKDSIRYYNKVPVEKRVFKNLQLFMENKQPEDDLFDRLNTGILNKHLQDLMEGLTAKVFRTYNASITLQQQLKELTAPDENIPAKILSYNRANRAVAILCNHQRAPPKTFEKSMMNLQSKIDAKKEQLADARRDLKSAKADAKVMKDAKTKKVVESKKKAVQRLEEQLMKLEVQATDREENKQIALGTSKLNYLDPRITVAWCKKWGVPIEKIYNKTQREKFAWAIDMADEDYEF
How it was run: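 Enzyme source: Vero or NIH3T3 cells cultured 5 days, washed in PBS and pelleted (1 × 10^6 cells). Lysed 30 min on ice in 200 µL buffer (10 mM Tris-HCl pH 7.5, MgCl2, EGTA, AEBSF, β-mercaptoethanol, 0.5% CHAPS, 10% glycerin); the cleared supernatant relaxed supercoiled pBR322. Gel densitometry; IC50 is the amount halving activity.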

Ribonuclease pancreatic = molecular target: T3, Ribonuclease pancreatic (Bos taurus, UniProt P61823); assay: Inhibition of bovine pancreas RNase A assessed as undigested supercoiled pBR322 DNA concentration; how it was run: as §1
T3 sequence (P61823 whole entry): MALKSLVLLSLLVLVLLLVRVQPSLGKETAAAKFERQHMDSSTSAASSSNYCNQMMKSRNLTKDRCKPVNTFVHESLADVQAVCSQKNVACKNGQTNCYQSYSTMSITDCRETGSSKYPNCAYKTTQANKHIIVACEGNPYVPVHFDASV

Deoxyribonuclease-1 = Deoxyribonuclease-1 (Bos taurus, UniProt P00639); assay: Inhibition of bovine pancreas DNase 1 assessed as undigested supercoiled pBR322 DNA concentration; how it was run: as §1
Chain of Deoxyribonuclease-1 (P00639 whole entry): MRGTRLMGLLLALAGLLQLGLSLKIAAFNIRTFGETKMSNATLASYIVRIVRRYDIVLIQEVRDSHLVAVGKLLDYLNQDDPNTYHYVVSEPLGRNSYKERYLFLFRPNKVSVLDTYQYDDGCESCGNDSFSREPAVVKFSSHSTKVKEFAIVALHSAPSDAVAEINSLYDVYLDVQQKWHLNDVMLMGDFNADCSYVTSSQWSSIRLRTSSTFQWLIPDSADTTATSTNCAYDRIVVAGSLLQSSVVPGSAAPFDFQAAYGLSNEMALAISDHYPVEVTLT

[3] = molecular target: T4, Deoxyribonuclease-2-alpha (Sus scrofa, UniProt O62855); assay: Inhibition of porcine spleen DNase 2 assessed as undigested supercoiled pBR322 DNA concentration; how it was run: as §1
T4 sequence (O62855 whole entry): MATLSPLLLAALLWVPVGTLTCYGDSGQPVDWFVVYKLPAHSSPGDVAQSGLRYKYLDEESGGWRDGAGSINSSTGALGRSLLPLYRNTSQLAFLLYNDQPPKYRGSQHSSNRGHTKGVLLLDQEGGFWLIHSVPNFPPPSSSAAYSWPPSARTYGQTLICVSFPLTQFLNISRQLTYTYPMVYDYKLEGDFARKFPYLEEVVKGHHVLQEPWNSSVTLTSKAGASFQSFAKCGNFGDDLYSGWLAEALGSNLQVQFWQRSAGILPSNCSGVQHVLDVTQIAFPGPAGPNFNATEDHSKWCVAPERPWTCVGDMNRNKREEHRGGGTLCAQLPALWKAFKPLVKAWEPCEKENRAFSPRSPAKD

DNA ligase = molecular target: T5, DNA ligase (Enterobacteria phage T4, UniProt P00970); assay: Inhibition of T4 ligase from bacteriophage infected Escherichia coli assessed as ligation of supercoiled pBR322 DNA; set-up: species or system Tequatrovirus T4
T5 sequence (P00970 whole entry): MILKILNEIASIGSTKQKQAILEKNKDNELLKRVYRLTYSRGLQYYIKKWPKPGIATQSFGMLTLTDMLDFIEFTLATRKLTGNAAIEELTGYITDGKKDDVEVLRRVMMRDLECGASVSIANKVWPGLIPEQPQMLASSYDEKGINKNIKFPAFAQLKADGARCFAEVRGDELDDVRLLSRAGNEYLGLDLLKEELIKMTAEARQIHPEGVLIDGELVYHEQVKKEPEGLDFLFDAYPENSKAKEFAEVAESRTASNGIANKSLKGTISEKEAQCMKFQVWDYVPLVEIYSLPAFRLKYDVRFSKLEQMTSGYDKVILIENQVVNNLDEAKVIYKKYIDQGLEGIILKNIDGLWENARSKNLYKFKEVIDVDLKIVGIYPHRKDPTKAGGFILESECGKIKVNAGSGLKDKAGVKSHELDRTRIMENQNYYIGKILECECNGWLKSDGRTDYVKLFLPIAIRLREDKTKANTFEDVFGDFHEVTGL

[4] = Inhibition of Arthrobacter luteus AluI assessed as undigested supercoiled pBR322 DNA concentration; set-up: species or system Cellulosimicrobium cellulans; how it was run: as §1
[5] = molecular target: T6, Type II restriction enzyme BamHI (Bacillus amyloliquefaciens, UniProt P23940); assay: Inhibition of Bacillus amyloliquifaction Bam H1 assessed as undigested supercoiled pBR322 DNA concentration; how it was run: as §1
T6 sequence (P23940 whole entry): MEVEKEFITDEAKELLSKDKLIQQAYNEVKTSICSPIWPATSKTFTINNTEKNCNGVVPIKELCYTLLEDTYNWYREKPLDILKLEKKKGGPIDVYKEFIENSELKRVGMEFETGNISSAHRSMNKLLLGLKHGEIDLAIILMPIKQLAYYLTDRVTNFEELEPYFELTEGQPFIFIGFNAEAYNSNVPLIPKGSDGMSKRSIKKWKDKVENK

[6] = molecular target: DNA topoisomerase 2-alpha (Homo sapiens, UniProt P11388); assay: Inhibition human placenta topoisomerase 2 assessed as conversion of supercoiled pBR322 DNA to relaxed form
Chain of DNA topoisomerase 2-alpha (P11388 whole entry): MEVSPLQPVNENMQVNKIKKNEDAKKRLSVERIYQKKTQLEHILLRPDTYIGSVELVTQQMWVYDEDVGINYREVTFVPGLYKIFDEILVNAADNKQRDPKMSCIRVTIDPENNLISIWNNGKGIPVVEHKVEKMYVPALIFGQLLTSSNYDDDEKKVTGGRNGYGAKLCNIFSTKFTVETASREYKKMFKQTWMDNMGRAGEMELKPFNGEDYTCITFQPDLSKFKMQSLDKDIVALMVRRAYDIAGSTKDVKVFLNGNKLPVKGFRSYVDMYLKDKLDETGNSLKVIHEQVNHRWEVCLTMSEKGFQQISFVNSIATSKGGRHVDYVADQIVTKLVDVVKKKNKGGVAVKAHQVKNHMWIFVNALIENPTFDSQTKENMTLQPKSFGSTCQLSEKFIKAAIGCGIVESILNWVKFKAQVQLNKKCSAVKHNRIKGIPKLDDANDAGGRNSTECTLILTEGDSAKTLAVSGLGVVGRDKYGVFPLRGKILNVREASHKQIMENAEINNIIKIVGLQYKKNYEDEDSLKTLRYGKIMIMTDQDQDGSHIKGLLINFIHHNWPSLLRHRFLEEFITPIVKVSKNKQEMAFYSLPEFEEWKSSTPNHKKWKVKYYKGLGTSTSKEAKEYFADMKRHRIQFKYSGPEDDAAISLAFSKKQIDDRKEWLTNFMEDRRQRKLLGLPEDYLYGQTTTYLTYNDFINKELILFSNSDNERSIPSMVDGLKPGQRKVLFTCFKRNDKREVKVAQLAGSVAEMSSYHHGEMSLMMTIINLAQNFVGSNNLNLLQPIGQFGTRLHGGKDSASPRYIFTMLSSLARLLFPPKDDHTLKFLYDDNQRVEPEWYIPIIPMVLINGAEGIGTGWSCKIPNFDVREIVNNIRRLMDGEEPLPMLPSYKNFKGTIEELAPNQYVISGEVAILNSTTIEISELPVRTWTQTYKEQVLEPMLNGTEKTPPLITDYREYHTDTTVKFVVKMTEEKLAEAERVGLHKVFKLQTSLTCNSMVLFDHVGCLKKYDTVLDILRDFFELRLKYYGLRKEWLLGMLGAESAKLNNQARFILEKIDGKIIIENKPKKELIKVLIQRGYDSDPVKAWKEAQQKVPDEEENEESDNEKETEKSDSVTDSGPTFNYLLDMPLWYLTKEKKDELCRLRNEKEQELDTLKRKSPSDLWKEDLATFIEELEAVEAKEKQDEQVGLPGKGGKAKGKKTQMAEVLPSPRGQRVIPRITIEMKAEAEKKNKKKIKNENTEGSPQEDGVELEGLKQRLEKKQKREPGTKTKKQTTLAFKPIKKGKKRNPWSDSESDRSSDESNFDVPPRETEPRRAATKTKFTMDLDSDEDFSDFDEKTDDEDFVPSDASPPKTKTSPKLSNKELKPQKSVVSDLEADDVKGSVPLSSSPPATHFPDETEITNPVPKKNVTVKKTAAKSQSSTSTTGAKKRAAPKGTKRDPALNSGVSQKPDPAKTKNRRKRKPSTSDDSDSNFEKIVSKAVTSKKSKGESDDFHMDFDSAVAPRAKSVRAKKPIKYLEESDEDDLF

Row | IC50 [6] | SMILES | IC50 [1] | IC50 [2] | IC50 (DNA topoisomerase 1) | IC50 (Ribonuclease pancreatic) | IC50 (Deoxyribonuclease-1) | IC50 [3] | IC50 (DNA ligase) | IC50 [4] | IC50 [5]
1 |  | CC[C@@]1(O)C(=O)OCc2c1cc1n(c2=O)Cc2cc3ccccc3nc2-1 [CAMPTOTHECIN] | > 300 µM | > 300 µM | 27 µM | > 300 µM | > 300 µM | > 300 µM | > 300 µM | > 300 µM | > 300 µM
2 | 1 µM | COc1cccc2c1C(=O)c1c(O)c3c(c(O)c1C2=O)C[C@@](O)(C(=O)CO)C[C@@H]3O[C@H]1C[C@H](N)[C@H](O)[C@H](C)O1 [DOXORUBICIN] | 25 µM | 73 µM | > 200 µM | 25 µM | > 200 µM | > 200 µM | > 200 µM | 24 µM | > 200 µM
3 | 4 µM | C=C1NC(=O)C(C)C(CCC(C)C(=O)/C=C/C(C)=C/CC(C)CCCCCCC)OC(=O)[C@H](CC(OS(=O)(=O)O)C(N)=O)NC(=O)[C@@H](C)CNC1=O (some centres undefined) [TOPOSTATIN] | 7 µM | > 250 µM | 17 µM | > 250 µM | > 250 µM | > 250 µM | > 250 µM | > 250 µM | 185 µM

Row | SMILES | IC50 [6] | IC50 [1] | IC50 [2] | IC50 (DNA topoisomerase 1) | IC50 (Ribonuclease pancreatic) | IC50 (Deoxyribonuclease-1) | IC50 [3] | IC50 (DNA ligase) | IC50 [4] | IC50 [5]
4 | O=C1Oc2cc(O)ccc2/C1=C\c1ccc(O)cc1 [ISOAUROSTATIN] | > 400 µM | > 400 µM | > 400 µM | > 400 µM | > 400 µM | > 400 µM | > 400 µM | > 400 µM | > 400 µM | > 400 µM
